Screening results (PubChem)
SIRT5 inh: blocks human SIRT5 desuccinylation of peptide; Q9NXA8; Purified SirT5, succinyl-peptide AMC, trypsin-coupled fluorescence; inhibition, % at 15 µM; 330,000 compounds, 1.1% hits; AID 652115; in the data active = inhibition above about 15%; inconclusive = no clear call, values can overlap the other calls
Target sequence (Q9NXA8 whole entry, looked up): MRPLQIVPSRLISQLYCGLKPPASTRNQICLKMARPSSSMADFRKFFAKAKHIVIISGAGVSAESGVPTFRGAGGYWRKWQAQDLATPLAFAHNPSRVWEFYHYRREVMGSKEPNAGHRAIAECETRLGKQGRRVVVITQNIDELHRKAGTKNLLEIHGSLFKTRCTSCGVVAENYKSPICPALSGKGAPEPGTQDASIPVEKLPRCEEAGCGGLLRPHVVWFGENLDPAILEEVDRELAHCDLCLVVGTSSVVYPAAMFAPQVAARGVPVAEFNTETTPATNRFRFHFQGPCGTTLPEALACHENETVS
S100A4 inh HTS: S100A4-myosin IIA interaction inhibition; S100A4/TAMRA-MyoIIA peptide fluorescence polarization; inhibition, % at 10.7 µM; 360,000 compounds, 0.14% hits;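 active = mean inhibition of at least 70% across replicates, with every replicate also reaching that level; inconclusive = mean inhibition reaches 70% but some replicates fall short; inactive = mean inhibition below 70%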
Target sequence (P26447 whole entry, looked up): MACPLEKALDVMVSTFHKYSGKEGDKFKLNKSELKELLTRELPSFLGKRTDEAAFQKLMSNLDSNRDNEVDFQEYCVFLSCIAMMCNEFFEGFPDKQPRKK
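Material: S100A4 monomer protein | Medium: HEPES pH 7.2 with CaCl2, KCl, NaCl, DTT, Triton | Reagent: Labelled myosin peptide probe, 5 nM | Doses: One dose per compound | Times: 5 min incubation before reading | Benchmarks: Neutral control DMSO, positive control TFP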
FGF22 binding: FGF22 (human) thermal shift binding. AID 651658. activity (Tm shift, normalised), % at 9.99 µM. Q9HCT0. recombinant FGF22 thermal shift, SYPRO orange fluorescence; percent of sucrose octasulfate shift, DMSO zero. 340,000 compounds, 1.5% hits;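 active = mean Tm shift, scaled 0 neutral to 100 positive control, at about 1.3% or above, every replicate too, limit read from the data; inconclusive = no clear call, values can overlap the other calls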
Target sequence (Q9HCT0 whole entry, looked up): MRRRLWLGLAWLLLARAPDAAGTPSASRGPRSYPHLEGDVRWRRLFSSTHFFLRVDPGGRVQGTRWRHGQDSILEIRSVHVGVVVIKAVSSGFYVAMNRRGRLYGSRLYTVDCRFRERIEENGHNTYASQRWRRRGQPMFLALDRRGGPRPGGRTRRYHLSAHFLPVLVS
miR122 inh: inhibitors of miR-122 in Huh7 cells | Huh7 miR-122 Renilla luciferase sensor, 48 h; neutral wells = 0, positive control = 100 | 340,000 compounds, 0.3% hits | activation (reporter increase), % at 12.5 µM;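 active = mean replicate activation score at least 90 and every replicate individually at or above 90; inconclusive = only one of the two criteria met; inactive = neither criterion met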;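 also: higher luciferase means less miR-122 activity so hits act as miR-122 inhibitors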
E-sel inducer: induces E-selectin expression in human endothelial cells; P16581; HUVEC E-selectin immunofluorescence imaging; normalized: neutral wells 0, TNF-alpha wells 100; activation, % at 7.58 µM; 260,000 compounds, 0.37% hits; AID 686992;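 active = mean E-selectin-positive cell signal at least 10% of the positive control, reached in at least 60% of replicates, without over 20% cell loss; inconclusive = no rule given, readout overlaps actives, possibly toxicity-flagged; inactive = the rest, including those meeting only one limit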
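Material: HUVEC primary endothelial cells; Amount: 3,000 cells per well; Dosing: single concentration; Medium: EGM-2 growth medium on 0.1% gelatin-coated wells; Read-out basis: percent E-selectin-positive cells; Signal: immunofluorescence imaging; Control set: TNF-alpha, DMSO.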
A number is an active result; i = inactive; ? = inconclusive; nt = no result shown; ! = not confirmed by another sample; [ ] = remark or other dose. Shown are actives, neighbours in structure and some others; about 2.5% of the full set was active somewhere.

SMILES	SIRT5 inh	S100A4 inh HTS	FGF22 binding	miR122 inh	E-sel inducer
CC(=O)c1ccc(NC(=O)C(C)N(C)CC(=O)Nc2ccc(Cl)cc2)cc1 (stereo not given)	i	i	44	i	i
COCCCN1C(=O)C(=O)/C(=C(/O)c2ccc(S(=O)(=O)N3CCCCC3)cc2)C1c1ccc(O)cc1 (stereo not given)	i	i	43.2	i	nt
CS(=O)(=O)N1CC2(C1)[C@H](c1ccccc1)[C@@H](CO)N2C(=O)C1CCC1	i	i	i	nt	i
Cc1cnc(CN2CCc3c([nH]c4ccccc34)C2CC(C)C)[nH]1 (stereo not given)	i	i	43	i	i
Cc1c(C(=O)NCc2ccccc2)oc2ccc(S(=O)(=O)N3CCC4(CC3)OCCO4)cc12	nt	nt	nt	i	nt
O=C(COC(=O)c1ccc(-c2ccc([N+](=O)[O-])cc2)o1)NC(=O)NC12CC3CC(CC(C3)C1)C2	i	i	i	nt	149
C[C@H](CO)N1C[C@H](C)[C@H](CN(C)C(=O)NC2CCCCC2)Oc2ccc(NC(=O)C3CCCCC3)cc2CC1=O	i	i	i	i	i
Cc1cc2nc3ccc(N(C)C)cc3nc2cc1N	i	178	i	i	nt
Cc1ccc(NC(=O)Nc2ccc3c(c2)C(=O)N(C)[C@@H]2CC[C@H](CC(=O)O)O[C@H]2CO3)cc1	i	i	i	i	i
COc1cc(=O)[nH]c(SC(C)C(=O)Nc2cccc3ccccc23)n1 (stereo not given)	74.9	i	i	i	nt
COc1ccc2c3c([nH]c2c1)[C@@H](CO)N(C(=O)c1cccc(F)c1)CC31CN(C(=O)c2ccccc2)C1	nt	i	i	nt	i
CN1CCN(C(=O)C[C@@H]2CC[C@H]3[C@@H](COC[C@@H](O)CN3Cc3cccc(F)c3)O2)CC1	i	i	i	i	i
Cc1ccccc1OCc1nc(-c2cccnc2)no1	i	i	46.0	nt	i
COc1cc(O)c(CC=C(C)C)c(O)c1C(=O)CCc1ccc(O)cc1	nt	i	i	i	nt
NNC(=O)c1sc(-c2ccc(Cl)cc2)cc1N	i	i	43.5	i	nt
O=C(C[C@H]1C=C[C@@H](NC(=O)Nc2ccc(C(F)(F)F)cc2)[C@H](CO)O1)NCc1ccccn1	i	i	i	nt	i
O=C(NCc1ccccn1)C1CCC(=O)N(Cc2ccc(Cl)cc2)C1 (stereo not given)	37	i	i	i	i
C#CCNC(=O)C1=C[C@@H](C(C)(C)C)C[C@@H](OCCCCO)O1	i	i	i	nt	nt
Cc1nnsc1C(=O)NC1CCCc2c1cnn2-c1ccc(F)cc1F (stereo not given)	i	i	i	i	nt
COc1ccc(S(=O)(=O)N2CCCCN3[C@H](CO)[C@@H](c4ccc(C#CC5CC5)cc4)[C@@H]3C2)cc1	20	i	i	i	i
C[C@@H]1CN([C@H](C)CO)C(=O)Cc2cc(NC(=O)C3CCCCC3)ccc2O[C@@H]1CN(C)Cc1ccc(-c2ccccc2)cc1	102.3	i	i	i	i
C[C@H]1CCCCO[C@@H](CN(C)C(=O)C2CCCCC2)[C@@H](C)CN([C@@H](C)CO)C(=O)c2cc(NC(=O)C3CCCCC3)ccc2O1	i	i	i	i	i
O=S(=O)(NCCc1ccc(F)cc1)c1cc(C(F)(F)F)ccc1Br	i	i	i	126.9	i
COc1ccc(S(=O)(=O)Nc2cccc(C)c2C)c2cccnc12	i	i	i	nt	i
CCc1cccc(NC(=O)O[C@H]2[C@H](OC(=O)Nc3ccc4c(c3)OCO4)[C@@H](OC(=O)Nc3ccc4c(c3)OCO4)[C@@H](OC)O[C@@H]2CO)c1	i	i	i	nt	nt
SMILES	SIRT5 inh	S100A4 inh HTS	FGF22 binding	miR122 inh	E-sel inducer
CCC(=O)N1CCCCN2[C@H](CO)[C@H](c3ccc(-c4cccc(C#N)c4)cc3)[C@@H]2C1	20.7	i	i	i	i
COc1cc(CNC(=O)Nc2nc(C(N)Cc3ccc(Cl)cc3)cs2)cc(OC)c1OC (stereo not given)	nt	i	i	nt	i
C[C@@H]1CN([C@H](C)CO)S(=O)(=O)c2ccc(/C=C/c3ccccc3)cc2O[C@H]1CN(C)C(=O)Nc1cc(F)ccc1F	23	i	i	i	i
Cc1noc(C)c1S(=O)(=O)Nc1ccc2c(c1)C(=O)N([C@H](C)CO)C[C@@H](C)[C@@H](CN(C)Cc1ccc(C(=O)Nc3ccccc3N)cc1)O2	nt	i	i	i	i
CCC(=O)N1C[C@H]2[C@@H](c3ccccc31)[C@H](CO)N2Cc1cc(F)ccc1F	16.2	i	i	i	i
CC(C)(C)[Si](C)(C)OC[C@@H]1[C@H]2c3ccccc3O[C@]1(C)NC(=S)N2C(=O)c1ccccc1	i	i	i	nt	nt
O=C(Nc1ccccc1)Nc1ccccc1NS(=O)(=O)c1cccs1	i	i	nt	i	i
C[C@@H]1CN([C@@H](C)CO)C(=O)Cc2cc(NS(=O)(=O)c3ccc(F)cc3)ccc2O[C@H]1CN(C)S(=O)(=O)c1cn(C)cn1	i	i	i	i	i
O=P1(Nn2cnnc2)C=C(c2ccccc2)OC(c2ccccc2)=C1	nt	nt	nt	i	nt
CCOC(=O)C1CN(Cc2ccccc2)C(=O)C1=O (stereo not given)	i	i	i	i	i
CCCCN(CC)CCCNC(=O)c1cn(CC)c2ccc(S(=O)(=O)N3CCc4ccccc4C3)cc2c1=O	i	i	43	nt	i
C[C@H]1CCCCO[C@@H](CN(C)C(=O)Nc2ccc(F)cc2)[C@@H](C)CN([C@@H](C)CO)C(=O)c2cc(NC(=O)c3ccccc3)ccc2O1	i	i	i	i	i
O=c1oc(-c2cccs2)nc2ccc(Br)cc12	nt	nt	nt	i	nt
CC(C)Cn1c(N)c(C(=O)COC(=O)c2ccc(O)cc2)c(=O)n(C)c1=O	i	i	i	nt	nt
O=C1C(=O)N(CC(=O)N2CCCC2)c2ccccc21	i	i	43.0	nt	nt
COc1ccccc1N1CCN(/N=C/c2cccc(O)c2)CC1	i	i	43.9	nt	nt
Cc1ccc(NC(=O)COC(=O)Cn2nc(-c3ccc(F)cc3)oc2=O)cc1C	nt	i	43.5	i	i
CNc1ccccc1C(C)(C)c1cc(-c2cccc(OC)c2)no1	i	i	nt	i	46.3
O=[N+]([O-])c1cc(-c2cnc3ccccc3n2)ccc1Cl	i	i	43.7	nt	nt
C[C@H](CO)N1C[C@H](C)[C@@H](CN(C)Cc2ccccc2)Oc2c(NC(=O)C3CCCCC3)cccc2C1=O	17.6!	i	i	i	i
C[C@H]1CN([C@@H](C)CO)C(=O)c2cc(-c3ccncc3)cnc2O[C@H]1CN(C)C(=O)c1ccncc1	16	i	i	i	i
Cc1ccc(C(=O)NC2CCCc3c2cnn3-c2ccc(F)cc2F)cn1 (stereo not given)	20	i	i	i	i
